ChEMBL document CHEMBL4014329, “Selective Inhibition of Escherichia coli RNA and DNA Topoisomerase I by Hoechst 33258 Derived Mono- and Bisbenzimidazoles” (J Med Chem, 2017)
Converted amounts (≈) assume the structure as drawn. The source made the active and inactive calls. No cut-off for these calls is given here.

What was measured:
Pseudomonas aeruginosa = experiment: Antibacterial activity against Pseudomonas aeruginosa ATCC 27853 after 24 hrs by microbroth dilution method; assay type: functional; conditions: ATCC 27853, 24 h
Summary of the method: (§1)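 Microbroth dilution per CLSI guidelines. Organisms grown in Mueller−Hinton broth at 37 °C with shaking to log phase, pelleted, resuspended in 0.85% saline to OD625 0.1. Final inoculum 5 × 10^5 CFU/mL; triplicate; 24 h at 37 °C. OD625 read; MIC = lowest concentration completely inhibiting growth versus untreated controls.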

[1] = tested on: Staphylococcus epidermidis; experiment: Antibacterial activity against Staphylococcus epidermidis ATCC 12384 after 24 hrs by microbroth dilution method; assay type: functional; conditions: ATCC 12384, 24 h; summary of the method: as §1
Staphylococcus aureus [2] = experiment: Antibacterial activity against Staphylococcus aureus ATCC 29213 after 24 hrs by microbroth dilution method; assay type: functional; conditions: ATCC 29213, 24 h; summary of the method: as §1
Shigella flexneri = experiment: Antibacterial activity against Shigella flexneri 2457NR517 after 24 hrs by microbroth dilution method; assay type: functional; conditions: 2457NR517, 24 h
Summary of the method: (§2)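 Mueller-Hinton broth cultures grown at 37 °C with shaking to log phase, pelleted, resuspended in 0.85% saline to OD625 0.1. Broth microdilution per CLSI guidelines, final inoculum 5 × 10^5 CFU/mL, in triplicate, 24 h at 37 °C. Growth read as OD625. MIC is the lowest concentration giving complete growth inhibition versus untreated controls.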

Enterococcus faecium = experiment: Antibacterial activity against Enterococcus faecium BM4105RF after 24 hrs by microbroth dilution method; assay type: functional; summary of the method: as §2
Staphylococcus aureus [3] = experiment: Antibacterial activity against methicillin-resistant Staphylococcus aureus 33591 after 24 hrs by microbroth dilution method; assay type: functional; conditions: Staphylococcus aureus, 33591, 24 h; summary of the method: as §2
Enterobacter cloacae = experiment: Antibacterial activity against Enterobacter cloacae ATCC 13047 after 24 hrs by microbroth dilution method; assay type: functional; conditions: ATCC 13047, 24 h; summary of the method: as §1
Escherichia coli [4] = experiment: Antibacterial activity against Escherichia coli ATCC 25922 after 24 hrs by microbroth dilution method; assay type: functional; conditions: ATCC 25922, 24 h; summary of the method: as §1
Staphylococcus aureus [5] = experiment: Antibacterial activity against Staphylococcus aureus ATCC 33591 after 24 hrs by microbroth dilution method; assay type: functional; conditions: ATCC 33591, 24 h; summary of the method: as §1
Escherichia coli [6] = experiment: Antibacterial activity against Escherichia coli K-12 after 24 hrs by microbroth dilution method; assay type: functional; conditions: K-12, 24 h; summary of the method: as §1
Acinetobacter baumannii = experiment: Antibacterial activity against Acinetobacter baumannii ATCC 19606 after 24 hrs by microbroth dilution method; assay type: functional; conditions: ATCC 19606 = CIP 70.34 = JCM 6841, 24 h; summary of the method: as §1
Escherichia coli [7] = experiment: Inhibition of Escherichia coli RNA topoisomerase 1 using circular RNA as substrate up to 80 uM after 1.5 hrs by SDS-PAGE analysis
Summary of the method: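 E. coli topoisomerase I (10 nM) premixed in reaction buffer with inhibitor diluted in DMSO, then circular RNA substrate added; 1.5 h. DMSO-only control included. Final inhibitor 2.5 to 80 μM. Stopped with proteinase K/SDS/EDTA. Trefoil RNA knot product resolved from substrate on 15% TBE-urea gels and detected by autoradiography.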

Enterococcus faecalis = experiment: Antibacterial activity against Enterococcus faecalis ATCC 29212 after 24 hrs by microbroth dilution method; assay type: functional; conditions: ATCC 29212, 24 h; summary of the method: as §1
Staphylococcus aureus [8] = experiment: Antibacterial activity against methicillin-resistant Staphylococcus aureus A960649 after 24 hrs by microbroth dilution method; assay type: functional; conditions: A960649, 24 h; summary of the method: as §2
DNA topoisomerase 1 = target: T1, DNA topoisomerase 1 (Homo sapiens, UniProt P11387); experiment: Inhibition of human DNA topoisomerase 1 using plasmid pBAD-GFPuv as substrate after 30 mins by agarose gel electrophoresis
T1 sequence (P11387 whole entry): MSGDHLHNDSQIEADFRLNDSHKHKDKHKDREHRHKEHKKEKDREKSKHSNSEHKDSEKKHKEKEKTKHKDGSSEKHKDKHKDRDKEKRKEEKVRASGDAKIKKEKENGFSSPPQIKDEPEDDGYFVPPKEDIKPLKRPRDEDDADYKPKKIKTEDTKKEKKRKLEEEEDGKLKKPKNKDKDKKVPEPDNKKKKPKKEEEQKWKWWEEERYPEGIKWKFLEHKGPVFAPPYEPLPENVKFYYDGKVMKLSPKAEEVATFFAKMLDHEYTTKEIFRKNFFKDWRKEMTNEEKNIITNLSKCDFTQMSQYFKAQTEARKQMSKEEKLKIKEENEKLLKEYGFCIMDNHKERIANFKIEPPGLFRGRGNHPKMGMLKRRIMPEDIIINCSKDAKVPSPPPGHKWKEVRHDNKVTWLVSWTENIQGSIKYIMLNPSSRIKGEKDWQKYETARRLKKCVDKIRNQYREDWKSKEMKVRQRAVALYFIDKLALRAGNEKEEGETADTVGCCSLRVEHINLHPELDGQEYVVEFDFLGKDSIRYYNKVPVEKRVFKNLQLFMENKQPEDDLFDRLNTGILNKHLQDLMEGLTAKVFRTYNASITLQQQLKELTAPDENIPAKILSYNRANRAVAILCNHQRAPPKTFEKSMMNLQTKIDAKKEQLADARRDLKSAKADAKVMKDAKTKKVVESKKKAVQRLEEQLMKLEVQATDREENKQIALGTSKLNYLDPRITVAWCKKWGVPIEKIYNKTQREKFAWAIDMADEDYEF

Klebsiella pneumoniae = experiment: Antibacterial activity against Klebsiella pneumoniae NR15410 after 24 hrs by microbroth dilution method; assay type: functional; conditions: NR15410, 24 h; summary of the method: as §1
[9] = Binding affinity to dA60.dT60 B-DNA duplex (unknown origin) assessed as change in melting temperature at 10 uM by UV-vis spectrophotometric analysis
Summary of the method: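 UV melting of dA60·dT60 at 1 μM/duplex with compound at 10 μM. Buffer 10 mM sodium cacodylate, 0.1 mM EDTA, 100 mM NaCl, pH 7.0; duplex pre-annealed from 95 °C. Compound stocks in DMSO diluted into buffer. Heating at 0.2 °C/min, monitored at 260 nm, points every 1.0 °C; Tm taken from derivatives.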

Citrobacter freundii = experiment: Antibacterial activity against Citrobacter freundii 4747CFAA after 24 hrs by microbroth dilution method; assay type: functional; summary of the method: as §1
DU-145 = experiment: Cytotoxicity against human DU145 cells after 48 hrs by SRB assay; assay type: cell-based; conditions: Homo sapiens, DU-145, 48 h
Summary of the method: (§3)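 Cells cultured per ATCC protocols, seeded and grown 24 h (37 °C, 5% CO2), then treated in triplicate at final 20, 10, 5, 2.5, 1.25, 0.625 and 0.0625 μM for 48 h. Fixed with cold TCA (16% final, 4 °C, 1 h), stained with SRB in 1% acetic acid, dye solubilized in 10 mM Tris base, A560 read. IC50 derived; study in duplicate.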

Escherichia coli [10] = experiment: Inhibition of Escherichia coli DNA gyrase using relaxed plasmid pBAD-GFPuv as substrate after 30 mins by agarose gel electrophoresis
Escherichia coli [11] = experiment: Inhibition of Escherichia coli RNA topoisomerase-1 using circular RNA as substrate 10 uM after 1.5 hrs by SDS-PAGE analysis
Summary of the method: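 10 nM E. coli topoisomerase I premixed with reaction buffer and inhibitor diluted in DMSO, then circular RNA substrate added; 1.5 h incubation. Stopped with proteinase K/SDS/EDTA buffer. Trefoil RNA knot product separated from circular substrate on 15% TBE−urea gels and detected by phosphorimaging. DMSO-only control included.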

[12] = Cytotoxicity against human PCS-201-010 cells after 48 hrs by SRB assay; assay type: cell-based; conditions: PCS-201-010, 48 h; summary of the method: as §3
[13] = Binding affinity to dA60.dT60 B-DNA duplex (unknown origin) assessed as induction of biphasic transition at <5 uM by UV-vis spectrophotometric analysis
[14] = Inhibition of Escherichia coli DNA topoisomerase 1 using plasmid pBAD-GFPuv as substrate after 15 mins by agarose gel electrophoresis
Summary of the method: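 E. coli topoisomerase I at 6 nM relaxing 150 ng supercoiled pBAD-GFPuv. 15 min at 37 °C, phenol-stopped, 1% agarose gel, ethidium stain. IC50 is the concentration leaving 50% DNA supercoiled; three independent determinations.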

[15] = Inhibition of human DNA topoisomerase 2 using plasmid pBAD-GFPuv as substrate after 30 mins by agarose gel electrophoresis
Summary of the method: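 Compound at 5–50 μM final, 30 min at 37 °C. Phenol extraction, 1% agarose electrophoresis, ethidium stain. IC50 = concentration at which 50% of DNA remains (−) supercoiled.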

CCOc1ccc(-c2nc3cc(-c4nc5cc(N6CCN(C)CC6)ccc5[nH]4)ccc3[nH]2)cc1
MIC (Pseudomonas aeruginosa): 16 µg/mL (≈ 35.4 µM) | MIC [1]: 1 µg/mL (≈ 2.21 µM) | MIC (Staphylococcus aureus [2]): 2 to 4 µg/mL (≈ 4.42 to 8.84 µM) | MIC (Shigella flexneri): 1 to 2 µg/mL (≈ 2.21 to 4.42 µM) | MIC (Enterococcus faecium): 0.3 µg/mL (≈ 0.663 µM) | MIC (Staphylococcus aureus [3]): 1 µg/mL (≈ 2.21 µM) | MIC (Enterobacter cloacae): 4 µg/mL (≈ 8.84 µM) | MIC (Escherichia coli [4]): 16 µg/mL (≈ 35.4 µM) | MIC (Staphylococcus aureus [5]): 2 to 4 µg/mL (≈ 4.42 to 8.84 µM) | MIC (Escherichia coli [6]): 16 µg/mL (≈ 35.4 µM) | MIC (Acinetobacter baumannii): 8 µg/mL (≈ 17.7 µM) | inhibition (Escherichia coli [7]): inactive | MIC (Enterococcus faecalis): 16 to 32 µg/mL (≈ 35.4 to 70.7 µM) | MIC (Staphylococcus aureus [8]): 0.5 µg/mL (≈ 1.1 µM)

C#CCOCCCCCCCCCCCCOc1ccc(-c2nc3ccc(-c4nc5ccc(N6CCN(C)CC6)cc5[nH]4)cc3[nH]2)cc1
IC50 (DNA topoisomerase 1): > 50 µM | MIC (Pseudomonas aeruginosa): 16 µg/mL (≈ 24.7 µM) | MIC (Klebsiella pneumoniae): > 32 µg/mL | MIC [1]: > 32 µg/mL | MIC (Staphylococcus aureus [2]): 16 to 32 µg/mL (≈ 24.7 to 49.5 µM) | ΔTm [9]: 1.2 °C | MIC (Shigella flexneri): > 32 µg/mL | MIC (Citrobacter freundii): > 32 µg/mL | IC50 (DU-145): > 10 µM | inhibition (Escherichia coli [10]): inactive | inhibition (Escherichia coli [11]): Active | MIC (Enterococcus faecium): ≥ 32 µg/mL | IC50 [12]: > 10 µM | MIC (Staphylococcus aureus [3]): > 32 µg/mL | Activity [13]: Active | MIC (Enterobacter cloacae): > 32 µg/mL | MIC (Escherichia coli [4]): 16 µg/mL (≈ 24.7 µM) | MIC (Staphylococcus aureus [5]): 16 to 32 µg/mL (≈ 24.7 to 49.5 µM) | MIC (Escherichia coli [6]): 16 µg/mL (≈ 24.7 µM) | MIC (Acinetobacter baumannii): > 32 µg/mL | MIC (Enterococcus faecalis): 16 to 32 µg/mL (≈ 24.7 to 49.5 µM) | MIC (Staphylococcus aureus [8]): > 32 µg/mL | IC50 [14]: 4 µM

C#CCOCCCCCCCCCCOc1ccc(-c2nc3ccc(-c4nc5ccc(N6CCN(C)CC6)cc5[nH]4)cc3[nH]2)cc1
IC50 (DNA topoisomerase 1): > 50 µM | MIC (Pseudomonas aeruginosa): 16 to 32 µg/mL (≈ 25.9 to 51.7 µM) | MIC (Klebsiella pneumoniae): > 32 µg/mL | MIC [1]: > 32 µg/mL | IC50 [15]: > 50 µM | MIC (Staphylococcus aureus [2]): > 32 µg/mL | ΔTm [9]: 5.6 °C | MIC (Shigella flexneri): > 32 µg/mL | MIC (Citrobacter freundii): > 32 µg/mL | IC50 (DU-145): > 10 µM | inhibition (Escherichia coli [11]): Active | MIC (Enterococcus faecium): > 32 µg/mL | MIC (Staphylococcus aureus [3]): > 32 µg/mL | Activity [13]: Active | MIC (Enterobacter cloacae): > 32 µg/mL | MIC (Escherichia coli [4]): > 32 µg/mL | MIC (Staphylococcus aureus [5]): > 32 µg/mL | MIC (Escherichia coli [6]): 2 to 4 µg/mL (≈ 3.23 to 6.46 µM) | MIC (Acinetobacter baumannii): > 32 µg/mL | MIC (Enterococcus faecalis): 16 to 32 µg/mL (≈ 25.9 to 51.7 µM) | MIC (Staphylococcus aureus [8]): > 32 µg/mL | IC50 [14]: 12.2 µM
